Results on 6 compounds are retold here after PubChem BioAssay.

The source made the active and inactive calls.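 The calls were made as follows, unless noted: active = viability at or below 30% in both replicate assays; inconclusive = viability at or below 30% in just one of the two assays; inactive = the rest.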 Peptide text beside a SMILES is read from it.

Usually inhibition stands for the change of the read-out against control, counted positive when it falls. As a reminder, the viability is a read-out of living cells in per cent, often relative to untreated cells.

Assay [1] addresses Pantothenate synthetase (Mycobacterium tuberculosis (strain ATCC 25618 / H37Rv)) (UniProt P9WIL5). As to the kind of experiment: Recombinant Mtb pantothenate synthetase (PanC) inhibitors, coupled enzyme, confirmatory (AID 375; call rule not given here;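 also: 0% = full reaction with vehicle and 100% = no enzyme background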). As to conditions: coupled enzyme assay; at 10 µM, stronger effect = higher value.
Assay [2] in a line: SK-BR-3 cell growth inhibitors, pilot screen, 24 h, human (AID 572;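 active = viability at or below 10% of carrier control in both of two separate runs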;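 also: compound exposure lasted between 18 and 24 h rather than exactly 24 h; 100% = carrier-treated control wells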). The conditions noted are these: SK-BR-3 viability, CellTiter-Glo luminescence, at 10 µM, stronger effect = lower value. (In ATP-based viability assays light output follows the ATP content of the culture.)
Assay [3] can be described thus: HUVEC growth inhibition – cell-based, human, primary screen (AID 575).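 Also: 100% = median of untreated cell wells with 0.1% DMSO on each plate.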 As to conditions: HUVEC proliferation, CellTiter-Glo luminescence, 72 h; at 10 µM; stronger effect = lower value. In outline: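 system = HUVEC primary cells | amount = 1250 cells/well | buffer or medium = supplemented EBM, 2% fetal bovine serum | dosing = single-point 10 µM, DMSO 0.1% final | times = 72 h compound incubation | detection = CTG luminescence | read-out = % viability relative to median vehicle-well signal on each plate | control set = vehicle and MePR control wells | format = collagen-coated 384-well format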

Assay [4] can be described thus: growth inhibitors of H69AR lung tumor, primary screen, human, duplicate replicates (AID 580;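 active = viability at or under a set limit in both replicates, limit being median viability minus 3 SD, cut at about 48% in these data, passing the limit was not always enough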;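 also: 100% = mean luminescence of untreated wells and 0% = no signal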). As to conditions: H69AR lung tumor cells viability, ATP luminescence, 72 h; at 10 µM; stronger effect = lower value.
Assay [5] in a line: reversal of MRP1-mediated doxorubicin resistance, pilot screen, H69AR cells, doxorubicin co-treatment (AID 601;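 active = viability loss from added drug above about 55%, and viability with drug at most 40%, in both replicates, limit read from the data, passing the limit was not always enough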). As to conditions: CellTiter-Glo, 72 h, at 10 µM; for differential viability (reversal): stronger effect = higher value.
A short description of assay [6]: 384-well plate pilot, post-Golgi transport modulator project, inhibition of yeast transport mutant growth (AID 636; in the data active = inhibition above about 31%). As to conditions: absorbance 615 nm, about 18 h, stronger effect = higher value.
Assay [7] in a line: growth suppression of yeast trafficking mutant, preliminary HTS, modulators of trafficking downstream of Golgi apparatus project, 1536-format plate, OD 615 nm (AID 637; in the data active = inhibition above about 30%). As to conditions: yeast transport mutant growth, absorbance 615 nm, 18 h; stronger effect = higher value.
Where [8] appears, read: H69AR cells + 2 uM doxorubicin, measured here: viability with 2 uM doxorubicin, stronger effect = lower value.
Setting [9] is: H69AR cells, compound alone cytotoxicity.

Sequence of Pantothenate synthetase (Mycobacterium tuberculosis (strain ATCC 25618 / H37Rv)) (P9WIL5 whole entry, looked up): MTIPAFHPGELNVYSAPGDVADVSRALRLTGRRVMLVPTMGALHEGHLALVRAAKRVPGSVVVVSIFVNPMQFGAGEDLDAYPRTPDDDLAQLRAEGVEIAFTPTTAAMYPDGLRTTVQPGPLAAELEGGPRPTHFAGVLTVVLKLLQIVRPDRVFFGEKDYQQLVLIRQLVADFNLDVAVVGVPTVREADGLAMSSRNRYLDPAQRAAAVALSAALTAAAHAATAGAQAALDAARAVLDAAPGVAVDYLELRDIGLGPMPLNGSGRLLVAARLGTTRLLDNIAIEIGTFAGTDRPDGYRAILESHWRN

Turning to `CC(C)C[C@H](NC(=O)[C@@H]1CCCN1C(=O)[C@@H](N)Cc1ccc(O)cc1)C(=O)NCC(N)=O` (H-YPLG-NH2), the inhibition in assay [1] was 0% (inactive); in assay [6], -2.73% (inactive); in assay [7], 0.33% (inactive). Moreover, the viability was 105% (inactive) in assay [2]; 96.2% (inactive) in assay [3]; 97.6% (inactive) in assay [4]; 96.8% in assay [5] (setting [8]); 97.6% in assay [5] (setting [9]). Besides, the differential viability (reversal) in assay [5] (H69AR cells + 2 uM doxorubicin) was 0.84% (inactive).
For `COc1ccc(CCn2c(O)c(C=NCCCN(C)C)c(=O)[nH]c2=O)cc1OC`, the results for the inhibition in assay [1], in assay [6] and in assay [7] were 0% (inactive), -4% (inactive) and -1.59% (inactive), respectively. Besides, the viability was 103% (inactive) in assay [3], 98.1% (inactive) in assay [4], 94.5% in assay [5] (setting [8]) and 98.1% in assay [5] (setting [9]). Besides, the differential viability (reversal) in assay [5] (H69AR cells + 2 uM doxorubicin) is 3.64% (inactive).
`CNP1(NC)=NC(C(F)(F)F)=NC(C(F)(F)F)=N1`: the inhibition is 3% (inactive) in assay [1], -6.99% (inactive) in assay [6] and 4.36% (inactive) in assay [7]. Further, the viability in assay [2] was 95% (inactive); in assay [3], 124% (inactive); in assay [4] it was 98.1% (inactive); in assay [5] (setting [8]), 91.2%; in assay [5] (setting [9]), 98.1%. In addition, in assay [5] (H69AR cells + 2 uM doxorubicin), the differential viability (reversal) was 6.97% (inactive).
Take `[N-]=[N+]=CC(=O)OC[C@H](N)C(=O)O`: the inhibition is 0% (inactive) in assay [1], 1.56% (inactive) in assay [6] and 1.83% (inactive) in assay [7]. The viability is 99% (inactive) in assay [2]; 96.5% (inactive) in assay [3]; 88.5% (inactive) in assay [4]; 106% in assay [5] (setting [8]); 88.5% in assay [5] (setting [9]). In addition, in assay [5] (H69AR cells + 2 uM doxorubicin), the differential viability (reversal) was -17.2% (inactive).
Regarding `Cc1ccc(Cn2c(C)c3cnn(CC(=O)N4CCC5(CC4)OCCO5)c(=O)c3c2C)cc1`, the figures for the inhibition in assay [1], in assay [6] and in assay [7] were 0% (inactive), -0.81% (inactive) and -1.09% (inactive), respectively. In addition, the viability in assay [2] was 97% (inactive); in assay [3], 98% (inactive); in assay [5] (setting [8]), 100%; in assay [5] (setting [9]) it was 53.8%. In addition, the differential viability (reversal) in assay [5] (H69AR cells + 2 uM doxorubicin) was -46.2% (inactive).
In the case of `CCC(C(=O)N1CCC2(CC1)OCCO2)c1ccccc1` (stereo unspecified), the inhibition in assay [1] is 0% (inactive); in assay [6] it was -6.4% (inactive); in assay [7], 1.43% (inactive). Moreover, the viability in assay [3] is 102% (inactive); in assay [4], 93% (inactive); in assay [5] (setting [8]), 79.8%; in assay [5] (setting [9]), 93%. The differential viability (reversal) in assay [5] (H69AR cells + 2 uM doxorubicin) was 13.2% (inactive).
